Among the data in ChEMBL document CHEMBL2057104, “Identification of myricetin and scutellarein as novel chemical inhibitors of the SARS coronavirus helicase, nsP13” (Bioorg Med Chem Lett, 2012) are inhibition, Activity and IC50 values, retold here.

The subject of series [1] is Hepacivirus hominis. The series is described as follows: Inhibition of HCV NS3 helicase overexpressed in Escherichia coli BL21(DE3) assessed as inhibition of DNA unwinding activity at 10 uM by FRET assay.
In series [2] the test system is Hepacivirus hominis. The series can be described thus: Inhibition of HCV NS3 helicase ATP hydrolysis activity overexpressed in Escherichia coli BL21(DE3) assessed as inhibition of inorganic phosphate release by AM/MG-based colometric analysis in the presence of M13 ssDNA.
The test system of series [3] is Severe acute respiratory syndrome-related coronavirus. The series can be described thus: Inhibition of SARS coronavirus nsP13 helicase activity expressed in Escherichia coli Rosetta assessed inhibition of DNA unwinding activity at 10 uM by FRET assay. In outline: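 FRET dsDNA-unwinding assay using fluorescein/TAMRA-labelled duplex. When nsP13 unwinds the duplex, fluorescein emission is unquenched. Compound was added to the unwinding reaction at 10 µM, and fluorescence was read at 535 nm.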

Series [4] has the same test system. The series is described as follows: Inhibition of SARS coronavirus nsP13 ATP hydrolysis activity expressed in Escherichia coli Rosetta assessed as inhibition of inorganic phosphate release at 10 uM by AM/MG-based colometric analysis in the presence of M13 ssDNA.
Series [5] relates to MCF-10A. The series can be described thus: Cytotoxicity in human MCF10A cells at 2 uM measured every 24 hrs for 3 days by hemocytometry. In kind it is cell-based. The following applies: 72 h. In outline: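 MCF10A breast epithelial cells grown at 37°C in 5% CO2 and seeded at 2.0 × 10^5 per well. They were exposed to compound at 2 µM and harvested every 24 h for 3 days. Viable cells were counted by hemacytometer. Results are mean ± standard deviation, n = 6, compared by Student t-test.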

Series [6] in a line: Inhibition of SARS coronavirus nsP13 ATP hydrolysis activity expressed in Escherichia coli Rosetta assessed as inhibition of inorganic phosphate release by AM/MG-based colometric analysis in the presence of M13 ssDNA. Further details: species or system Severe acute respiratory syndrome-related coronavirus. The method in brief: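 ATP hydrolysis was measured colorimetrically as phosphate complex formation with ammonium molybdate/malachite green. Reactions ran with a range of compound concentrations. IC50 was derived from the concentration series.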

Activity calls are given as the source filed them. How the calls were made is not given here.

As to `O=c1cc(-c2ccc(O)c(-c3c(O)cc(O)c4c(=O)cc(-c5ccc(O)cc5)oc34)c2)oc2cc(O)cc(O)c12`, the inhibition entry in series [1], in series [2] and in series [3] was “inactive” in each case. Besides, the inhibition in series [4] came out at 20%.
In the case of `C[C@H]1O[C@@H](Oc2c(-c3cc(O)c(O)c(O)c3)oc3cc(O)cc(O)c3c2=O)[C@@H](O)[C@@H](O)[C@@H]1O`, the inhibition entry in series [1], in series [2] and in series [3] was “inactive” each time. The inhibition in series [4] was determined as 20%.
As to `O=c1c(O)c(-c2cc(O)c(O)c(O)c2)oc2cc(O)cc(O)c12` [MYRICETIN], the Activity result in series [5] is listed as “Non-toxic”. The inhibition result in series [1], in series [2] and in series [3] was “inactive” throughout. In addition, the inhibition in series [4] is over 90%.
On to `CC1(C)CC[C@]2(C)CC=C3[C@]4(C)CC[C@H]5C(C)(C)[C@@H](O)CC[C@]5(C)[C@H]4CC[C@@]3(C)[C@@H]2C1`, for which the inhibition entry in series [1], in series [2] and in series [3] was “inactive” throughout. Besides, the inhibition in series [4] was determined as 20%.
In the case of `O=c1cc(-c2ccc(O)cc2)oc2cc(O)c(O)c(O)c12` [SCUTELLAREIN], the Activity entry in series [5] is listed as “Non-toxic”. In addition, the inhibition entry in series [1], in series [2] and in series [3] was “inactive” in each case. For the same compound, the IC50 in series [6] was determined as 860 nM. The inhibition in series [4] was over 90%.
Regarding `C/C=C(/C)C(=O)O[C@H]1Cc2c(cc3oc(C)cc(=O)c3c2O)OC1(C)C`, the inhibition result in series [1], in series [2] and in series [3] was “inactive” in each case.
Consider `O=C(/C=C/c1ccccc1)NCCCCNC(=O)c1ccc(O)cc1`, for which the inhibition result in series [1], in series [2] and in series [3] was “inactive” each time.
`COc1c(O)cc2oc3cc(O)c(CC=C(C)C)c(O)c3c(=O)c2c1CC=C(C)C`: the inhibition result in series [1], in series [2] and in series [3] was “inactive” throughout.
Turning to `COc1c(O)cc2oc3cc(O)c4c(c3c(=O)c2c1CC=C(C)C)OC(C)(C)CC4`, the inhibition result in series [1], in series [2] and in series [3] was “inactive” each time.

Broadly, the inhibition is the percentage by which the read-out fell short of the control. As a reminder, the IC50 is the point on the concentration scale where inhibition reaches its midpoint.
